# Experimental data collected from several papers.
# Compare with care: the assays were run in different laboratories.
# Read-out: parasite growth
Compound,organism,assay,setting,IC50
CC(C)(C)CC(C)(C)Nc1c(-c2ccc(-c3ccccc3)cc2)nc2ncccn12,Leishmania amazonensis,MTT,"72 h, promastigote",31.1 µM
C=C1CC[C@@H]2C(C)(C)CCC[C@@]2(C)[C@@H]1CC/C(C)=C/C(=O)OC,Leishmania amazonensis,,"72 h, promastigote",6 µg/mL
COc1ccc(Sc2ccccc2)c(OC)c1OC,Leishmania braziliensis,MTT,"24 h, promastigote",14.3 µM
C=C1C[C@@]23CC[C@H]4[C@@](C)(CCC[C@@]4(C)C(=O)O)[C@@H]2CC[C@@H]1C3,Leishmania amazonensis,,"72 h, promastigote",28 µg/mL
CC(C)(C)CC(C)(C)Nc1c(-c2cccnc2)nc2ncccn12,Leishmania amazonensis,MTT,"72 h, promastigote",> 100 µM
COc1ccc([S+]([O-])c2ccc(C)cc2)c(OC)c1OC (stereo not drawn),Leishmania braziliensis,MTT,"24 h, promastigote",67.2 µM
CC(C)(C)CC(C)(C)Nc1c(-c2ccccc2)nc2ncccn12,Leishmania amazonensis,MTT,"72 h, promastigote",50.3 µM
COc1ccc(Sc2ccc(OC)c(OC)c2OC)cc1,Leishmania braziliensis,MTT,"24 h, promastigote",28 µM
Oc1ccc(/C=C/c2cc(O)cc(O)c2)cc1,Leishmania amazonensis,MTT,"72 h, promastigote",97.9 µM
COc1ccc([S+]([O-])c2ccc(OC)c(OC)c2OC)cc1 (stereo not drawn),Leishmania braziliensis,MTT,"24 h, promastigote",15.2 µM
N=C(N)c1ccc(OCCCCCOc2ccc(C(=N)N)cc2)cc1,Leishmania amazonensis,imaging,"48 h, intracellular, amastigote",3.4 µM
C[C@@H]1[C@H](O)[C@@H](C)/C=C/C=C/C=C/C=C/C=C/C=C/C=C/[C@H](O[C@@H]2O[C@H](C)[C@@H](O)[C@H](N)[C@@H]2O)C[C@@H]2O[C@](O)(C[C@@H](O)C[C@@H](O)[C@H](O)CC[C@@H](O)C[C@@H](O)CC(=O)O[C@H]1C)C[C@H](O)[C@H]2C(=O)O,Leishmania amazonensis,,"72 h, promastigote",0.06 µg/mL
